Reference: ChEMBL document CHEMBL4813946, “Discovery of novel 4-azaaryl-N-phenylpyrimidin-2-amine derivatives as potent and selective FLT3 inhibitors for acute myeloid leukaemia with FLT3 mutations” (Eur J Med Chem, 2021)
Activity calls are given as the source filed them. The rule behind the calls is not given here.

Tests used:
MV4-11 [1] = assay: Induction of apoptosis in human MV4-11 cells assessed as necrotic cells at 10 x GI50 concentration incubated for 24 hrs by annexin V-FITC and propidium iodide staining based flow cytometry (reference value: 0.75 %); type: functional
U-937 [2] = assay: Induction of apoptosis in human U937 cells assessed as late apoptotic cells at 20 x GI50 concentration incubated for 24 hrs by annexin V-FITC and propidium iodide staining based flow cytometry (reference value: […] %); type: functional
[3] = target: Receptor-type tyrosine-protein kinase FLT3 (Homo sapiens) (UniProt P36888); assay: Inhibition of FLT3-mediated signalling pathway in human MV4-11 cells assessed as inhibition of eIF4E phosphorylation upto 20 x GI50 concentration incubated for 6 hrs by western blot analysis; type: cell-based
Outline: (§1)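 Cells lysed in phosphate lysis buffer with protease inhibitors and protein quantified. Western blots probed phospho and total STAT5, AKT, ERK, S6RP and eIF4E, plus full-length and cleaved PARP and caspase-3, with β-actin as loading control. At least two independent experiments.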

U-937 [4] = assay: Induction of apoptosis in human U937 cells assessed as necrotic cells at 20 x GI50 concentration incubated for 24 hrs by annexin V-FITC and propidium iodide staining based flow cytometry (reference value: 10.30 %); type: functional
MV4-11 [5] = assay: Induction of apoptosis in human MV4-11 cells assessed as early apoptotic cells at 20 x GI50 concentration incubated for 24 hrs by annexin V-FITC and propidium iodide staining based flow cytometry (reference value: 2.12 %); type: functional
[6] = target: Receptor-type tyrosine-protein kinase FLT3 (Homo sapiens) (UniProt P36888); assay: Inhibition of FLT3-mediated signalling pathway in human U-937 cells assessed as inhibition of ERK phosphorylation upto 20 x GI50 concentration incubated for 6 hrs by western blot analysis; type: cell-based; outline: as §1
U-937 [7] = assay: Induction of apoptosis in human U937 cells assessed as viable cells at 5 x GI50 concentration incubated for 48 hrs by annexin V-FITC staining based flow cytometry (reference value: 86.25 %); type: functional
[8] = target: Receptor-type tyrosine-protein kinase FLT3 (Homo sapiens) (UniProt P36888); assay: Inhibition of FLT3-mediated signalling pathway in human U-937 cells assessed as inhibition of S6RP phosphorylation upto 20 x GI50 concentration incubated for 6 hrs by western blot analysis; type: cell-based; outline: as §1
[9] = target: Receptor-type tyrosine-protein kinase FLT3 (Homo sapiens, UniProt P36888, R595-E596INSEY); assay: Inhibition of FLT3 R595_E596insEY mutant (unknown origin) incubated for 120 mins by ADP-glo based luminescence assay
U-937 [10] = assay: Induction of apoptosis in human U937 cells assessed as early apoptotic cells at 20 x GI50 concentration incubated for 24 hrs by annexin V-FITC and propidium iodide staining based flow cytometry (reference value: 1.81 %); type: functional
U-937 [11] = assay: Induction of apoptosis in human U937 cells assessed as early apoptotic cells at 20 x GI50 concentration incubated for 48 hrs by annexin V-FITC staining based flow cytometry (reference value: 2.78 %); type: functional
[12] = Antiproliferative activity against human MOLM-13 cells harboring FLT3-ITD mutant assessed as reduction in cell viability after 72 hrs by resazurin assay; type: functional; details: MOLM-13, 72 h
Outline: (§2)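 Cells seeded and pre-incubated 24 h at 37 °C, 5% CO2, then given a five-fold dilution series of compound (from 10 mM DMSO stock) in medium, in triplicate. Resazurin added after 72 h exposure, 4 h in dark at 37 °C. Fluorescence read at 570/585 nm, normalised to DMSO vehicle. GI50 by non-linear regression; mean ± SD of at least two replicates.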

U-937 [13] = assay: Induction of apoptosis in human U937 cells assessed as early apoptotic cells at 10 x GI50 concentration incubated for 24 hrs by annexin V-FITC and propidium iodide staining based flow cytometry (reference value: 1.81 %); type: functional
MV4-11 [14] = assay: Induction of apoptosis in human MV4-11 cells assessed as viable cells at 5 x GI50 concentration incubated for 24 hrs by annexin V-FITC and propidium iodide staining based flow cytometry (reference value: 84.68 %); type: functional
MV4-11 [15] = assay: Induction of apoptosis in human MV4-11 cells assessed as late apoptotic cells at 20 x GI50 concentration incubated for 24 hrs by annexin V-FITC and propidium iodide staining based flow cytometry (reference value: 12.45 %); type: functional
THP-1 = assay: Antiproliferative activity against human THP-1 cells harboring wild type FLT3 assessed as reduction in cell viability after 72 hrs by resazurin assay; type: functional; outline: as §2
[16] = target: Cyclin-dependent kinase 1/cyclin B1 (Homo sapiens, UniProt P06493); assay: Inhibition of CDK1/cyclin B (unknown origin) using histone 1 protein substrate incubated for 120 mins measured after 40 mins incubation under dark by ADP-glo based luminescence assay; type: protein-complex assay
Outline: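 In-house ADP-Glo assay with 2 mM DMSO stocks. Kinases were CDK1/cyclin B at 1 nM, CDK2/cyclin E1 at 10 nM and CDK7/cyclin H/MAT1 at 40 nM. Substrate was histone 1 for CDK1 and CDK2, and a RNA pol II CTD peptide for CDK7. Compound at 8–10 concentrations, 1:3 serial, final DMSO 0.5%. Reactions ran 60–120 min at room temperature, then ADP-Glo reagent 40 min in the dark, then detection reagent 40 min, read by luminescence. Ki was derived from IC50 by Cheng-Prusoff.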

Sequence of Receptor-type tyrosine-protein kinase FLT3 (Homo sapiens) (P36888 whole entry): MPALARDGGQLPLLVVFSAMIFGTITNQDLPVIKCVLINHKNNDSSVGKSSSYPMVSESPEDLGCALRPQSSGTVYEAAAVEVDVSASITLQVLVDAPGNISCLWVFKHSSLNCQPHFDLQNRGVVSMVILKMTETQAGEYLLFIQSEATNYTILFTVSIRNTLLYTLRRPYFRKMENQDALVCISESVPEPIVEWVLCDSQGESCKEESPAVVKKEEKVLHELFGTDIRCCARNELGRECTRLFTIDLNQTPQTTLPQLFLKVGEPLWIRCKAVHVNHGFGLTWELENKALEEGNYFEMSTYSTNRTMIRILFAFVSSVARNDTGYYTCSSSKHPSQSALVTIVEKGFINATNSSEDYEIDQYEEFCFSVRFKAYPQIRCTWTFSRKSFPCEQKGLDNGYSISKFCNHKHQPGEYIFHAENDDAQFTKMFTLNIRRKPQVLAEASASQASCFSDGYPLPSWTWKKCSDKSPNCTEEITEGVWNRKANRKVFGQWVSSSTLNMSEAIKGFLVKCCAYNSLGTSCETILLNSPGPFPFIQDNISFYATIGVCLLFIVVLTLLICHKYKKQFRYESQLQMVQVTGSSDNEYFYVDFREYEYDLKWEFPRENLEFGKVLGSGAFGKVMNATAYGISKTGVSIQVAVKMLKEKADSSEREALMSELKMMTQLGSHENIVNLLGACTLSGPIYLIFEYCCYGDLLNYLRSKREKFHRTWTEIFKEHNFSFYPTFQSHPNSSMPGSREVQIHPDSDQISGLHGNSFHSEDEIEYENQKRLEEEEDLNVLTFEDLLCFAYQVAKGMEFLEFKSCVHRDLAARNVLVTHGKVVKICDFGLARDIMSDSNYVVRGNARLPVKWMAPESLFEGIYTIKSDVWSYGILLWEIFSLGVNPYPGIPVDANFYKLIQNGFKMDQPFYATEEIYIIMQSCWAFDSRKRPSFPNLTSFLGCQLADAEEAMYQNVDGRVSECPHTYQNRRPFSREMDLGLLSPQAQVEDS
Sequence of Receptor-type tyrosine-protein kinase FLT3 (P36888 whole entry, looked up, stated change not applied): as the sequence (P36888 whole entry) above
Sequence of Cyclin-dependent kinase 1/cyclin B1 (P06493 whole entry): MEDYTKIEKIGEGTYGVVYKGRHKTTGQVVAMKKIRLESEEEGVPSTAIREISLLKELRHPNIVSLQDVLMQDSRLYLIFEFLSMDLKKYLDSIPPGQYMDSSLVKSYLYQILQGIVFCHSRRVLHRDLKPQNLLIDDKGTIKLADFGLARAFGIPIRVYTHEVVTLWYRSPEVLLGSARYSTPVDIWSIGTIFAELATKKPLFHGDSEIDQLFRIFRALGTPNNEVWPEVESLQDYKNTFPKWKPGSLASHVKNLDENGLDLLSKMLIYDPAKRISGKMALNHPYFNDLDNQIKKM
Sequence of Cyclin-dependent kinase 1/cyclin B1 (P14635 whole entry, further chain): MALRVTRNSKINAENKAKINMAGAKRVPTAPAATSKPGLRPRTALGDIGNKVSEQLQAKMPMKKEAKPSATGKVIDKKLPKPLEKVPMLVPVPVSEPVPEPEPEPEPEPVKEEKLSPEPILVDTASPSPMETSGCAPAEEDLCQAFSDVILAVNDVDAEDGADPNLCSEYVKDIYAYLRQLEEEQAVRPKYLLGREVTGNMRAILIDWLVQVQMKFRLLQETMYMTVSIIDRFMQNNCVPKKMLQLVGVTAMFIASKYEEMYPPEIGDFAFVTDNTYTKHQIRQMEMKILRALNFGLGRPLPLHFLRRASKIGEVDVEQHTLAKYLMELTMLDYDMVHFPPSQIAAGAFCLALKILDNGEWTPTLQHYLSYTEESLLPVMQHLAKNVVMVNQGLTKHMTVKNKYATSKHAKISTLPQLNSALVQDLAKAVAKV

inhibition [3]: Active
inhibition [6]: Active
inhibition [8]: Active
Ki [9]: 77 nM
GI50 (THP-1): 7.72 µM
Ki [16]: > 5 µM
SMILES: CC(=O)N1CCN(c2ccc(Nc3nccc(-c4cn(C)c5ncccc45)n3)cc2)CC1
Activity (MV4-11 [1]): 2.13%
Activity (U-937 [2]): 1.64%
Activity (U-937 [4]): 10.43%
Activity (MV4-11 [5]): 3.51%
Activity (U-937 [7]): 88.11%
Activity (U-937 [10]): 2.63%
Activity (U-937 [11]): 3.44%
GI50 [12]: 23 nM
Activity (U-937 [13]): 2.48%
Activity (MV4-11 [14]): 79.81%
Activity (MV4-11 [15]): 2.03%
